Screening data: PubChem BioAssay, Johns Hopkins Ion Channel Center
This is a sample that favours compounds with a hit; in the whole collection about 3.7% have one here.
hERG protect: compounds protecting human hERG from proarrhythmic drug block; AID 1511; CHO-hERG, FluxOR thallium flux, dofetilide IC70 present; activation (rescue from dofetilide block), less the hit threshold, % at 10 µM; Q12809; 0.51% of 310,000 active;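 active means activation above the mean of controls blocked by dofetilide plus 5 SD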;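 further: thallium influx through hERG after potassium depolarization seen as dye fluorescence rise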
KCNQ1 block: human KCNQ1 channel inhibition | CHO-K1 KCNQ1, FluxOR thallium flux fluorescence; hits give high values | B-score at 10 µM | 1.3% of 310,000 active | AID 2642;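 active means compounds whose thallium flux B-score, printed positive for inhibition, exceeds three library SD while starting fluorescence stays within three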;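 further: channel opened by potassium depolarization with thallium stimulus after 20 min compound exposure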
KCNQ1 act: potentiators or activators of human KCNQ1 potassium channel. B-score at 10 µM. P51787. CHO-K1 KCNQ1, thallium flux FluxOR fluorescence; hits give high values. 0.35% of 310,000 active;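 active means fluorescence ratio B-score, a plate-corrected score, at least three library SD, with initial intensity B-score within 5 SD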
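System: CHO-K1 cells stably expressing KCNQ1 / Medium: assay buffer for compound exposure, DMSO matched across wells / Reagent: thallium- and potassium-containing depolarizing buffer / Compound: one concentration, matched DMSO / Incubation: 20 min compound pretreatment at room temperature / Measured by: kinetic FluxOR fluorescence, 10 s baseline plus 110 s post-stimulus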
KCNK3 block: human KCNK3 channel inhibition, primary screen; B-score at 10 µM; 0.84% of 340,000 active; AID 602410; CHO-KCNK3 thallium flux, FluxOR fluorescence; hits give low values; O14649;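 active means B-score under library mean minus 4 SD, starting fluorescence ratio at most library mean plus 5 SD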;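 further: more negative B-score means stronger inhibition of thallium flux through KCNK3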
Target sequence (O14649 whole entry, looked up): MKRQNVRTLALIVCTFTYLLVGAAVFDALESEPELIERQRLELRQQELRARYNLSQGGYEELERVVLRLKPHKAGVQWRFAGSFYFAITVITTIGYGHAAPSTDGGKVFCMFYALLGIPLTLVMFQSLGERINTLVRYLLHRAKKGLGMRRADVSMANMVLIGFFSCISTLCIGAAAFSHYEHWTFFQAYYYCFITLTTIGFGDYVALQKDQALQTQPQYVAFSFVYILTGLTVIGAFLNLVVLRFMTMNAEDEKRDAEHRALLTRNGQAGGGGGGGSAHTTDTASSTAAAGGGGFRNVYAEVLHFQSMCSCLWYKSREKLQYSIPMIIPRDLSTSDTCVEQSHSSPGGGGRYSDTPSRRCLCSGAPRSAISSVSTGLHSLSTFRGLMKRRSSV
KCNK9 inh: blocks the human KCNK9 two-pore domain potassium channel; Q9NPC2; HEK293 KCNK9, FluxOR thallium flux fluorescence; hits give low values; B-score at 10 µM; 1.2% of 310,000 active; AID 488922;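 active means ratio B-score over 3 SD below the library mean, with starting fluorescence within 5 SD of its mean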;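 further: negative B-score means less thallium flux so channel inhibition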
Kir21 block: Kir2.1 (mouse) channel inhibition | 0.85% of 310,000 active | B-score at 10 µM | HEK293-Kir2.1, FluxOR thallium flux fluorescence; hits give low values | P35561;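 active means fluorescence ratio B-score at or below minus 3 SD of library scores, with starting-brightness B-score within 2 SD, cut at about -4.2 in these data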;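 further: channel flux triggered by added potassium and thallium sulfate stimulus; B-score of peak minus minimum fluorescence over baseline after thallium stimulus; more negative B-score means stronger Kir2.1 block with less thallium influx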
KCNK9 inh conf: human KCNK9 inhibitor confirmation; 43% of 4,900 active; shares compounds with KCNK9 inh; inhibition, % at 10 µM; AID 492992; HEK293 KCNK9 cells, FluxOR thallium flux fluorescence;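 active means thallium signal inhibited by more than 5 SD of the compound-free buffer control wells, on both duplicate plates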;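 further: 0% = assay buffer control wells without compound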
Kir2-1 spec: tests whether KCNK9 modulators also affect mouse Kir2.1; AID 492993; 4% of 4,900 active; shares compounds with KCNK9 inh; inhibition, % at 10 µM; Kir2.1 cells, FluxOR thallium flux fluorescence;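 active means thallium signal drop more than 5 SD beyond the mean of the no-compound control wells, seen in both duplicate plates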;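 further: signal is fluorescence rise after thallium addition divided by baseline fluorescence; plate controls were assay buffer only for no effect and full block by chlorpromazine control for full effect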
KCNK9 uninduced: second check of KCNK9 modulator effects in non-induced HEK293 cells; shares compounds with KCNK9 inh; FluxOR thallium flux; inhibition, % at 10 µM; 40% of 4,900 active; AID 492997;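 active means thallium signal drop beyond 5 SD of the untreated control mean, on both duplicate plates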;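 further: plate controls were buffer only IC0 wells for no effect and SID17386958 at its maximal inhibitory level for full effect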
Numbers without * were called inactive; i = inactive; nt = not tested or not shown; ! = not confirmed by another sample.

SMILES	hERG protect	KCNQ1 block	KCNQ1 act	KCNK3 block	KCNK9 inh	Kir21 block	KCNK9 inh conf	Kir2-1 spec	KCNK9 uninduced
Cc1ccc2c(c1)N(C(=O)CCC(=O)NCc1cccc(Br)c1)CC(C)O2 (stereo not drawn)	-14.6	i	i	i	i	-0.02	i	i	i
CC(=O)c1ccc(OCCCCCCCOc2ccc(C(C)=O)cc2)cc1	0.1	i	i	i	-8.85*	0.75	i	i	i
COc1cccc(C(=O)Nc2c(F)c(F)c(F)c(F)c2F)c1	-11.5	i	i	i	i	2.36	nt	nt	nt
CN1CCN(C2Cc3ccc(F)cc3Sc3cc(F)c(Cl)cc32)CC1 (stereo not drawn)	-13.9	i	i	i	i	-0.02	nt	nt	nt
CC(C)c1ccc(OCC(=O)N2CCc3ccccc3C2)cc1	-4.0	i	i	i	i	2.38	i	i	i
CO/N=C(\c1nonc1N)N1CCN(c2ccc(Cl)cc2[N+](=O)[O-])CC1	-14.3	i	i	i	-8.27*	1.44	31.5%*	i	39.0%*
CCn1cc(Br)c(C(=O)Nc2cccc(Cl)c2)n1	-5.9	i	i	i	-12.2*	-1.65	63.0%*	i	33.0%*
CN(Cc1ccccc1)C(NC(=O)c1ccco1)C(Cl)(Cl)Cl (stereo not drawn)	-10.0	i	i	i	i	2.3	nt	nt	nt
CCN(Cc1nc(-c2ccc(C)cc2)no1)C(=O)c1ccco1	-5.8	i	i	i	i	-0.96	nt	nt	nt
COc1ccc(CN2CCN(S(=O)(=O)c3ccc(C)cc3)CC2)cc1Br	-12.2	i	i	i	i	-0.51	i	i	i
CCc1ccccc1N(CC(=O)Nc1cccnc1)S(=O)(=O)c1ccccc1	-8.8	i	i	i	i	-0.56	nt	nt	nt
CC1Cc2ccccc2N1C(=O)CO/N=C/c1ccc(OC(F)F)cc1 (stereo not drawn)	-7.0	i	i	i	i	-0.33	i	i	i
N=c1c2c(-c3ccccc3)c(-c3ccccc3)n(Cc3ccco3)c2ncn1Cc1ccccc1	-30.6	10*	i	i	-15.4*	-5.91*	59.5%*	52.0%*	27.5%*
N#Cc1cccc(N=c2ssnc2Cl)c1	5.2*	i	i	i	i	-2.02	i	i	i
O=C(Nc1cn(-c2ccccc2)nc1-c1ccc(Cl)cc1)c1ccccc1	-14.0	i	i	i	-9.22*	-0.16	50.5%*	i	42.5%*
CCOc1ccc2[nH]c3c(=O)n(CCC4=CCCCC4)cnc3c2c1	-9.9	i	i	i	i	0.88	i	i	i
CCCCN(Cc1ccccc1)S(=O)(=O)c1cc(Br)cc2c1N(C(C)=O)C(C)C2 (stereo not drawn)	-16.4	i	i	i	-15.5*	-0.08	i	i	54.0%*
Cc1ccc(O)c(C(=O)CC(=O)c2ccc(C(C)(C)C)cc2)c1	-7.2	i	i	i	i	0.24	i	i	i
COc1cc(CNn2c(C)n[nH]c2=S)cc(Cl)c1OCc1ccc(F)cc1	-6.6	i	i	i	i	0.4	nt	nt	nt
CCCN(CCC)S(=O)(=O)c1cccc(-c2csc(C)n2)c1	-17.0	i	i	i	i	-2.67	i	27.5%*	i
O=C(CC(CC(=O)c1ccccc1)C(=O)O)c1ccccc1	-14.8	i	i	i	i	0.09	nt	nt	nt
CC(C)C(=O)N1CCN(c2ccccc2NC(=S)NC(=O)/C=C/c2ccco2)CC1	nt	nt	nt	i	nt	nt	nt	nt	nt
O=C(CSc1nc2ccccc2n1Cc1ccccc1)N/N=C/c1ccccc1C(=O)O	-6.9	i	i	i	i	-0.19	nt	nt	nt
O=C(NCc1nnc(SCC(=O)N2CCCc3ccccc32)n1-c1ccccc1)c1cccc2ccccc12	-12.8	i	i	i	i	-0.51	nt	nt	nt
COc1ccc(S(=O)(=O)N2CCCc3ccccc32)cc1[N+](=O)[O-]	-6.8	i	i	i	i	-2.85	nt	nt	nt
SMILES	hERG protect	KCNQ1 block	KCNQ1 act	KCNK3 block	KCNK9 inh	Kir21 block	KCNK9 inh conf	Kir2-1 spec	KCNK9 uninduced
O=c1c2ccccc2[nH]c(=S)n1CCCN1CCC(Cc2ccccc2)CC1	-12.0	i	i	i	i	-1.19	i	i	i
Cc1ccc(Cl)cc1NC1=C/C(=N\S(=O)(=O)c2cccs2)c2ccccc2C1=O	-2.0	i	i	-10.1*!	-8.31*	0.68	26.5%*	i	i
NC(=S)N/N=C/c1ccc(C23CC4CC(CC(C4)C2)C3)cc1	-5.0	i	i	nt	i	0.01	nt	nt	nt
CCOC(=O)c1c(NC(=O)CN2CCN(S(=O)(=O)c3cc(Cl)ccc3Cl)CC2)sc(C(=O)N(C)C)c1C	nt	nt	nt	i	nt	nt	nt	nt	nt
Cn1c2ccccc2c(=O)c2c(=O)n(-c3ccc(F)cc3)c(-c3cccs3)nc21	-2.3	i	i	i	i	-1.2	nt	nt	nt
O=[N+]([O-])c1ccc(Cl)cc1CNc1ccc(F)c(F)c1	-12.1	i	i	i	-8.46*	-1.46	33.0%*	i	27.0%*
CCCCC(CC)C(=O)Nc1cccc(SC)c1 (stereo not drawn)	-12.5	i	i	i	-9.36*	-1.14	30.5%*	i	i
O=c1c2c3nc4ccccc4nc3n(Cc3ccccc3)c2ncn1Cc1ccco1	nt	nt	nt	i	nt	nt	nt	nt	nt
Clc1ccc(SCCOCCN2CCc3ccccc3C2)cc1	-8.6	i	i	i	i	-8.54*	i	i	i
Cc1cc(C)cc(NC2=CC(=O)CC(c3ccco3)C2)c1 (stereo not drawn)	-6.3	i	i	i	-12.1*	0.52	37.0%*	i	23.5%*
CCOC(=O)c1nc(NCc2ccccc2)c2ccccc2n1	-1.6	i	i	i	i	-0.7	nt	nt	nt
COc1cc(Cl)cc2c1Sc1ccccc1/C2=C/CCN(C)C	-19.4	i	i	i	i	-12.7*	i	i	i
O=C(N/N=C/c1cn(-c2ccccc2)nc1-c1cccs1)c1ccccc1F	-17.6	6*	i	-9.05*	-12.8*	0.77	56.5%*	i	29.5%*
COc1ccc(C(=O)NNC(=S)NC(=O)c2ccc(OC)cc2)cc1	-9.1	i	i	i	i	-1.05	nt	nt	nt
